In ChEMBL document CHEMBL3259541, “Synthesis and biological evaluation of antimetastatic agents predicated upon dihydromotuporamine C and its carbocyclic derivatives” (J Med Chem, 2014):

Tests used:
L3.6pl [1] = experiment: Effect on intracellular ceramide population in human L3.6PL cells assessed as sphingomyelin N16:0 level measured as contribution to total ceramide population at 0.6 uM after 48 hrs incubation by mass spectrometry analysis (reference value: 37.3%); type: functional
L3.6pl [2] = experiment: Effect on intracellular ceramide population in human L3.6PL cells assessed as sphingomyelin N22:1 level measured as contribution to total ceramide population at 0.6 uM after 48 hrs incubation by mass spectrometry analysis (reference value: 6.5%); type: functional
L3.6pl [3] = experiment: Effect on intracellular ceramide population in human L3.6PL cells assessed as sphingomyelin N14:0 level measured per mg of protein at 0.6 uM after 48 hrs incubation by mass spectrometry analysis (reference value: 0.12 +/- 0.03 nmol); type: functional
L3.6pl [4] = experiment: Effect on intracellular ceramide population in human L3.6PL cells assessed as sphingomyelin N15:0 level measured per mg of protein at 0.6 uM after 48 hrs incubation by mass spectrometry analysis (reference value: 0.09 +/- 0.02 nmol); type: functional
L3.6pl [5] = experiment: Effect on intracellular ceramide population in human L3.6PL cells assessed as sphingomyelin N16:1 level measured per mg of protein at 0.6 uM after 48 hrs incubation by mass spectrometry analysis (reference value: 0.24 +/- 0.04 nmol); type: functional
L3.6pl [6] = experiment: Effect on intracellular ceramide population in human L3.6PL cells assessed as sphingomyelin N17:0 level measured per mg of protein at 0.6 uM after 48 hrs incubation by mass spectrometry analysis (reference value: 0.09 +/- 0.03 nmol); type: functional
L3.6pl [7] = experiment: Effect on intracellular ceramide population in human L3.6PL cells assessed as sphingomyelin N18:1 level measured per mg of protein at 0.6 uM after 48 hrs incubation by mass spectrometry analysis (reference value: 0.08 +/- 0.02 nmol); type: functional
L3.6pl [8] = experiment: Effect on intracellular ceramide population in human L3.6PL cells assessed as sphingomyelin N19:0 level measured per mg of protein at 0.6 uM after 48 hrs incubation by mass spectrometry analysis (reference value: 0.01 +/- 0.01 nmol); type: functional
L3.6pl [9] = experiment: Effect on intracellular ceramide population in human L3.6PL cells assessed as sphingomyelin N20:1 level measured per mg of protein at 0.6 uM after 48 hrs incubation by mass spectrometry analysis (reference value: 0.04 +/- 0.01 nmol); type: functional
L3.6pl [10] = experiment: Effect on intracellular ceramide population in human L3.6PL cells assessed as sphingomyelin N20:0 level measured per mg of protein at 0.6 uM after 48 hrs incubation by mass spectrometry analysis (reference value: 0.09 +/- 0.03 nmol); type: functional
L3.6pl [11] = experiment: Effect on intracellular ceramide population in human L3.6PL cells assessed as sphingomyelin N22:1 level measured per mg of protein at 0.6 uM after 48 hrs incubation by mass spectrometry analysis (reference value: 0.23 +/- 0.07 nmol); type: functional
L3.6pl [12] = experiment: Effect on intracellular ceramide population in human L3.6PL cells assessed as sphingomyelin N22:0 level measured per mg of protein at 0.6 uM after 48 hrs incubation by mass spectrometry analysis (reference value: 0.30 +/- 0.10 nmol); type: functional
L3.6pl [13] = experiment: Effect on intracellular ceramide population in human L3.6PL cells assessed as sphingomyelin N23:2 level measured per mg of protein at 0.6 uM after 48 hrs incubation by mass spectrometry analysis (reference value: 0.03 +/- 0.02 nmol); type: functional
L3.6pl [14] = experiment: Effect on intracellular ceramide population in human L3.6PL cells assessed as sphingomyelin N23:1 level measured per mg of protein at 0.6 uM after 48 hrs incubation by mass spectrometry analysis (reference value: 0.13 +/- 0.05 nmol); type: functional
L3.6pl [15] = experiment: Effect on intracellular ceramide population in human L3.6PL cells assessed as sphingomyelin N23:0 level measured per mg of protein at 0.6 uM after 48 hrs incubation by mass spectrometry analysis (reference value: 0.08 +/- 0.04 nmol); type: functional
L3.6pl [16] = experiment: Effect on intracellular ceramide population in human L3.6PL cells assessed as sphingomyelin N24:3 level measured per mg of protein at 0.6 uM after 48 hrs incubation by mass spectrometry analysis (reference value: 0.05 +/- 0.02 nmol); type: functional
L3.6pl [17] = experiment: Effect on intracellular ceramide population in human L3.6PL cells assessed as sphingomyelin N24:2 level measured per mg of protein at 0.6 uM after 48 hrs incubation by mass spectrometry analysis (reference value: 0.25 +/- 0.09 nmol); type: functional
L3.6pl [18] = experiment: Effect on intracellular ceramide population in human L3.6PL cells assessed as sphingomyelin N24:1 level measured per mg of protein at 0.6 uM after 48 hrs incubation by mass spectrometry analysis (reference value: 0.85 +/- 0.38 nmol); type: functional
L3.6pl [19] = experiment: Effect on intracellular ceramide population in human L3.6PL cells assessed as sphingomyelin N24:0 level measured per mg of protein at 0.6 uM after 48 hrs incubation by mass spectrometry analysis (reference value: 0.22 +/- 0.06 nmol); type: functional
L3.6pl [20] = experiment: Effect on intracellular ceramide population in human L3.6PL cells assessed as sphingomyelin N25:1 level measured per mg of protein at 0.6 uM after 48 hrs incubation by mass spectrometry analysis (reference value: 0.02 +/- 0.02 nmol); type: functional
L3.6pl [21] = experiment: Effect on intracellular ceramide population in human L3.6PL cells assessed as sphingomyelin N26:1 level measured per mg of protein at 0.6 uM after 48 hrs incubation by mass spectrometry analysis (reference value: 0.01 +/- 0.00 nmol); type: functional
CHO-MG = experiment: Cytotoxicity against polyamine transporter deficient CHO-MG cells assessed as cell growth after 48 hrs incubation by MTS assay in presence of 1 mM aminoguanidine; type: ADME, cell-based; settings: Cricetulus griseus
In short: (§1)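 CHO and polyamine-transport-deficient CHO-MG* cells pretreated 24 h with 1 mM aminoguanidine, then exposed to compound for 48 h at 37 °C. Triplicate. IC50 taken as 50% growth inhibition. PTS selectivity expressed as the CHO-MG*/CHO IC50 ratio.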

CHO = experiment: Cytotoxicity against CHO cells assessed as cell growth after 48 hrs incubation by MTS assay in presence of 1 mM aminoguanidine; type: cell-based; settings: Cricetulus griseus; in short: as §1
polyamine transporter = experiment: Selectivity ratio of IC50 for polyamine transporter deficient CHO-MG cells to IC50 for CHO cells by MTS assay; type: ADME, cell-based, Cricetulus griseus; settings: chinese hamster, polyamine transporter deficient CHO-MG cells and CHO cells; read-out: Ratio IC50; in short: as §1
[22] = Cytotoxicity against human L3.6PL cells assessed as inhibition of cell growth after 48 hrs incubation by MTS assay in presence of 250 uM aminoguanidine treated 24 hrs prior compound addition; type: functional, cell-based; settings: for IC50: Homo sapiens, L3.6pl
In short: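 L3.6pl cells pretreated 24 h with 250 μM aminoguanidine, then incubated with compound for 48 h at 37 °C. Triplicate. IC50 is the concentration giving 50% growth inhibition and IC5 the concentration giving 5% inhibition, both versus untreated control.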

L3.6pl [23] = experiment: Effect on intracellular ceramide population in human L3.6PL cells assessed as ceramide N16:0 to N22:1 ratio measured at 0.6 uM after 48 hrs incubation by mass spectrometry analysis (reference value: 5.8 no_unit)

Row | SMILES | Activity (L3.6pl [1]) [%] | Activity (L3.6pl [2]) [%] | Activity (L3.6pl [3]) [nmol] | Activity (L3.6pl [4]) [nmol] | Activity (L3.6pl [5]) [nmol] | Activity (L3.6pl [6]) [nmol] | Activity (L3.6pl [7]) [nmol] | Activity (L3.6pl [8]) [nmol] | Activity (L3.6pl [9]) [nmol] | Activity (L3.6pl [10]) [nmol] | Activity (L3.6pl [11]) [nmol] | Activity (L3.6pl [12]) [nmol] | Activity (L3.6pl [13]) [nmol] | Activity (L3.6pl [14]) [nmol] | Activity (L3.6pl [15]) [nmol] | Activity (L3.6pl [16]) [nmol] | Activity (L3.6pl [17]) [nmol] | Activity (L3.6pl [18]) [nmol] | Activity (L3.6pl [19]) [nmol] | Activity (L3.6pl [20]) [nmol] | also measured
1 | Cl.NCCCNCCCNCC1CCCCCCCCCCCCCC1 | 38.4 | 4.6 | 0.2 | 0.17 | 0.34 | 0.16 | 0.14 | 0.02 | 0.05 | 0.15 | 0.3 | 0.46 | 0.02 | 0.17 | 0.1 | 0.06 | 0.31 | 1.1 | 0.25 | 0.03 | Activity (L3.6pl [21]): 0.01 nmol; IC50 (CHO-MG): 87.3 µM; IC50 (CHO): 82.9 µM; selectivity ratio (polyamine transporter): 1; IC5 [22]: 80 µM; IC50 [22]: 89.4 µM; Ratio (L3.6pl [23]): 8.4
2 | Cl.NCCCNCCCN1CCCCCCCCCCCCCC1 | 20.3 | 18.6 | 0.24 | 0.15 | 0.31 | 0.14 | 0.13 | 0.02 | 0.04 | 0.14 | 0.26 | 0.4 | 0.02 | 0.15 | 0.09 | 0.06 | 0.27 | 0.99 | 0.21 | 0.03 | Activity (L3.6pl [21]): 0.01 nmol; IC50 (CHO-MG): 2.96 µM; IC50 (CHO): 2.9 µM; selectivity ratio (polyamine transporter): 1; IC5 [22]: 0.6 µM; IC50 [22]: 0.99 µM; Ratio (L3.6pl [23]): 1.1
